Assay results as given in ChEMBL document CHEMBL3576788, “Dual-Mode HDAC Prodrug for Covalent Modification and Subsequent Inhibitor Release” (J Med Chem, 2015).
Numbering of substitutions follows the chain as printed. Values belong to the compound of their own block, whether it stands above or below them. Calls of active or inactive are those of the source. The calls are words filed in the database; no cut-off is given here.

Experiments:
[1] = Retention time of the compound in HEPES buffer treated with SAHA-TAP at pH 7.4 by LC-MS analysis in presence of GSH; assay type: physicochemical
In short: (§1)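 Compound incubated with GSH (2 mM, 2 equiv) in 50 mM HEPES, pH 7.4, for 2 h at 37 °C. Products resolved by analytical HPLC, with peak identities assigned by LC-MS from retention times.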

[2] = Stability in human plasma assessed as compound remaining after 2 hrs by HPLC analysis; assay type: ADME, cell-free; settings: read-out: Stability
In short: (§2)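 Pooled normal human plasma pre-warmed 2 min at 37 °C, spiked from a 5.0 mM DMSO stock, run in duplicate. Aliquots taken at 0–120 min, quenched with ACN, centrifuged and filtered. Analysed by reverse-phase C18 HPLC; percent parent is peak area relative to the 0 min sample.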

[3] = tested on: Jurkat; assay: Effect on alpha-actin level in human Jurkat cells at 6 to 20 uM after 4 hrs by Western blot analysis; assay type: ADME, cell-based
In short: (§3)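 Log-phase HH or Jurkat cells at 70% confluence treated 4 h, harvested, lysed in RIPA with protease inhibitors. Protein normalised by BCA, run on 10% SDS-PAGE and blotted to PVDF. Probed with anti-actin–HRP (plus acetylated-tubulin and tubulin antibodies) and detected by chemiluminescence.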

[4] = tested on: HH; assay: Effect on alpha-actin level in human HH cells at 6 to 20 uM after 4 hrs by Western blot analysis; assay type: ADME, cell-based; in short: as §3
[5] = Retention time of the compound in HEPES buffer at pH 7.4 by LC-MS analysis in presence of GSH; assay type: physicochemical; in short: as §1
[6] = Aqueous stability in 50 mM HEPES buffer at pH 7.4 by HPLC chromatogram; assay type: physicochemical
In short: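 Compound in 50 mM HEPES, pH 7.4, analysed by analytical HPLC right after preparation and again after 24 h at 37 °C, with no thiol present. Stability is read from the parent peak.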

[7] = biological target: Histone deacetylase 1 (Homo sapiens, UniProt Q13547); assay: Inhibition of human recombinant HDAC1 using MAZ1600 as fluorogenic substrate measured every 5 mins by optimized homogenous fluorescence based assay
[8] = biological target: Histone deacetylase 2 (Homo sapiens, UniProt Q92769); assay: Inhibition of human recombinant HDAC2 using MAZ1600 as fluorogenic substrate measured every 5 mins by optimized homogenous fluorescence based assay
[9] = biological target: Histone deacetylase 3 (Homo sapiens, UniProt O15379); assay: Inhibition of human recombinant HDAC3 using MAZ1600 as fluorogenic substrate measured every 5 mins by optimized homogenous fluorescence based assay
[10] = biological target: T1, Protein deacetylase HDAC6 (Homo sapiens, UniProt Q9UBN7); assay: Inhibition of human recombinant HDAC6 using MAZ1600 as fluorogenic substrate measured every 5 mins by optimized homogenous fluorescence based assay
T1 sequence (Q9UBN7 whole entry): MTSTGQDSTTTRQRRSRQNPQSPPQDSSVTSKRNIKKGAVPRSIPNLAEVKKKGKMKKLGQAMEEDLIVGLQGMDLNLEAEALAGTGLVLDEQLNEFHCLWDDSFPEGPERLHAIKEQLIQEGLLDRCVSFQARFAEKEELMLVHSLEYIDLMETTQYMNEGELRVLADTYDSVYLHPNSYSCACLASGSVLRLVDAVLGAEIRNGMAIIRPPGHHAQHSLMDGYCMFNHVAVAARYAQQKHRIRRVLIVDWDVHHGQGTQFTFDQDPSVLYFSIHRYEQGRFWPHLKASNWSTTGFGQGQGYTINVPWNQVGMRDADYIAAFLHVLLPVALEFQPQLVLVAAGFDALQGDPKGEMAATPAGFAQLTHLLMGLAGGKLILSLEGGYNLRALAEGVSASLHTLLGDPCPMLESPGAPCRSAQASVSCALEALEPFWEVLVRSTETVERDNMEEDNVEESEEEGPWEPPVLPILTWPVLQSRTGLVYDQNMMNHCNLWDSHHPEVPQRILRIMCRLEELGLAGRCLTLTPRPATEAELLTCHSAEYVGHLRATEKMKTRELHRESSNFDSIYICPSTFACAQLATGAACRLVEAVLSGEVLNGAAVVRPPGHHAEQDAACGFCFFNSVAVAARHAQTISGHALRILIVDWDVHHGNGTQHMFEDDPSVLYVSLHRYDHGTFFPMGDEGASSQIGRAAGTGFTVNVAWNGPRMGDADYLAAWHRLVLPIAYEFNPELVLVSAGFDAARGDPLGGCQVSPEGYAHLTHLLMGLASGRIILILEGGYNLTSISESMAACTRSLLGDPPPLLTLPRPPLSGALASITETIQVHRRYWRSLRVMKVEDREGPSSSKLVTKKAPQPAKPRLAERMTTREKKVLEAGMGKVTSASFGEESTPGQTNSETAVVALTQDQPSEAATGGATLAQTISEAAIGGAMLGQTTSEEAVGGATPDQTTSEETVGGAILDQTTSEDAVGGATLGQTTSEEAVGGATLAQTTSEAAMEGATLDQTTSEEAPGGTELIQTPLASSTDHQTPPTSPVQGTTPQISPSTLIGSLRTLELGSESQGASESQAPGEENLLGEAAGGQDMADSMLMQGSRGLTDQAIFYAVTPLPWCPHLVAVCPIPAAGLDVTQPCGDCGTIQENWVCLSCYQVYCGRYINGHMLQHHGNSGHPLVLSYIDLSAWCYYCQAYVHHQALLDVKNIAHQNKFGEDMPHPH

[11] = biological target: T2, Histone deacetylase 8 (Homo sapiens, UniProt Q9BY41); assay: Inhibition of human recombinant HDAC8 using MAZ1675 as fluorogenic substrate measured every 5 mins by optimized homogenous fluorescence based assay
T2 sequence (Q9BY41 whole entry): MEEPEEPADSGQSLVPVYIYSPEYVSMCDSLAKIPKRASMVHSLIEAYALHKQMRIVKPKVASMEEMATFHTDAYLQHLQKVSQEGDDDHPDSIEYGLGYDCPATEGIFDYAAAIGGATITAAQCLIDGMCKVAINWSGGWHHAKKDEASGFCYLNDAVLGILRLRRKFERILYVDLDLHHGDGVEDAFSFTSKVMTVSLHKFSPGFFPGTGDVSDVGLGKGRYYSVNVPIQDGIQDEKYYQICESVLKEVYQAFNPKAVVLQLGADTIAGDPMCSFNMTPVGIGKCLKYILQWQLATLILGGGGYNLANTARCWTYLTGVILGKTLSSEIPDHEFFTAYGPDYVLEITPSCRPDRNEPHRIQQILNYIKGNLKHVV

[12] = biological target: Albumin (Bos taurus, UniProt P02769); assay: Stability of the compound assessed as bovine serum albumin-mediated drug degradation measured as compound remaining after 2 hrs by biochemical assay; assay type: ADME; settings: cattle, read-out: Stability
[13] = Stability of the compound assessed as trypsin (unknown origin)-mediated drug degradation measured as compound remaining after 2 hrs by biochemical assay; assay type: ADME; settings: human, read-out: Stability
[14] = biological target: T3, Histone deacetylase 8 (Homo sapiens) (UniProt Q9BY41); assay: Binding affinity to human wild type HDAC8 assessed as retention time for protein fragment after 60 mins of treatment in presence of trypsin (reference value: 84.5 mins)
T3 sequence (whole entry): T2 sequence (Q9BY41 whole entry)
In short: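 Recombinant human WT HDAC8 (1.7 μM) incubated with 12 equiv compound (20 μM) for 60 min at 37 °C. Protein isolated by SDS-PAGE, reduced (DTT, 56 °C) and alkylated (iodoacetamide), trypsin-digested overnight at 37 °C. Peptides separated on C18 with a 5–60% ACN gradient and detected by LC-MS/MS.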

[15] = biological target: T3, Histone deacetylase 8 (Homo sapiens); assay: Binding affinity to human wild type HDAC8 assessed as loss of activity measured with in 0.5 hrs by Fluor-de-Lys activity assay
[16] = biological target: T3, Histone deacetylase 8 (Homo sapiens); assay: (§4) Reversible-time dependent inhibition of human wild type HDAC8 by Fluor-de-Lys activity assay; settings: TDE = time-dependent effect
[17] = biological target: T2, Histone deacetylase 8; assay: as §4; settings: read-out: Ki(app)
[18] = tested on: T4, Histone deacetylase 8 (Homo sapiens), Q9BY41 [C153A]; assay: Time-dependent inhibition of human HDAC8 C153A mutant by Fluor-de-Lys activity assay
T4 sequence (whole entry): T2 sequence (Q9BY41 whole entry) with C153A
In short: (§5)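 Same as the wild-type method, but using the C153A HDAC8 mutant at 2 μM to start the reaction. Zn2+-reconstituted enzyme; 150 μM Fluor-de-Lys substrate with inhibitor at 30 °C, pH 8.0. Time-point aliquots quenched with trypsin/TSA. Product/substrate fluorescence ratio (ex 340, em 450/380 nm) gives progress curves.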

[19] = Stability in human plasma assessed as compound remaining after 1 hr by HPLC analysis; assay type: ADME, cell-free; settings: read-out: Stability; in short: as §2
[20] = tested on: HH; assay: Cytotoxicity against human HH cells assessed as cell proliferation after 70 hrs by MTS assay; assay type: functional, cell-based
[21] = tested on: Jurkat; assay: Cytotoxicity against human Jurkat cells assessed as cell proliferation after 70 hrs by MTS assay; assay type: functional, cell-based
[22] = Cytotoxicity against mouse NIH/3T3 cells assessed as cell proliferation after 70 hrs by MTS assay; assay type: ADME, cell-based; settings: NIH3T3, 70 h
[23] = biological target: T5, Histone deacetylase (Homo sapiens) (UniProt Q13547+O15379+Q9UBN7+Q92769+Q9UQL6+Q8WUI4+Q9BY41+Q96DB2+P56524+Q9UKV0+Q969S8); settings: HH, 6 to 20 uM
[24] = biological target: T5, Histone deacetylase (Homo sapiens); settings: Jurkat, 6 to 20 uM
[25] = biological target: T3, Histone deacetylase 8 (Homo sapiens)
[26] = tested on: T4, Histone deacetylase 8 (Homo sapiens), Q9BY41 [C153A]; assay: Binding affinity to human HDAC8 C153A mutant assessed as loss of activity at 2 to 10 uM by Fluor-de-Lys activity assay; in short: as §5
[27] = biological target: T3, Histone deacetylase 8 (Homo sapiens); assay: Binding affinity to human wild type HDAC8 assessed as loss of activity at 2 to 10 uM by Fluor-de-Lys activity assay
[28] = Prodrug activation assessed as GSH reactivity in HEPES buffer at pH 7.4 by LC-MS analysis; in short: as §1
[29] = tested on: HH; assay: Cytotoxicity against human HH cells assessed as cell proliferation at 50 uM after 70 hrs by MTS assay; assay type: functional, cell-based
In short: (§6)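 HH and Jurkat cells in RPMI 1640 + 10% FBS, seeded at 20 000 cells/well. Exposed directly to compound (0.5–128 μM) for 70 h. MTS reagent added for 4 h at 37 °C, absorbance at 490 nm. Each concentration run in triplicate, 2–3 trials.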

[30] = tested on: Jurkat; assay: Cytotoxicity against human Jurkat cells assessed as cell proliferation at 50 uM after 70 hrs by MTS assay; assay type: functional, cell-based; in short: as §6
[31] = Cytotoxicity against mouse NIH/3T3 cells assessed as cell proliferation at 50 uM after 70 hrs by MTS assay; assay type: cell-based; settings: nih3t3, 70 h
In short: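 NIH/3T3 cells in DMEM + 10% FBS, seeded at 5000 cells/well and allowed to attach for 16 h at 37 °C, 5% CO2. Then exposed to compound for 70 h. MTS reagent added for 2 h, absorbance at 490 nm. Triplicate wells, 2–3 trials.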

Chain of Histone deacetylase 1 (Q13547 whole entry): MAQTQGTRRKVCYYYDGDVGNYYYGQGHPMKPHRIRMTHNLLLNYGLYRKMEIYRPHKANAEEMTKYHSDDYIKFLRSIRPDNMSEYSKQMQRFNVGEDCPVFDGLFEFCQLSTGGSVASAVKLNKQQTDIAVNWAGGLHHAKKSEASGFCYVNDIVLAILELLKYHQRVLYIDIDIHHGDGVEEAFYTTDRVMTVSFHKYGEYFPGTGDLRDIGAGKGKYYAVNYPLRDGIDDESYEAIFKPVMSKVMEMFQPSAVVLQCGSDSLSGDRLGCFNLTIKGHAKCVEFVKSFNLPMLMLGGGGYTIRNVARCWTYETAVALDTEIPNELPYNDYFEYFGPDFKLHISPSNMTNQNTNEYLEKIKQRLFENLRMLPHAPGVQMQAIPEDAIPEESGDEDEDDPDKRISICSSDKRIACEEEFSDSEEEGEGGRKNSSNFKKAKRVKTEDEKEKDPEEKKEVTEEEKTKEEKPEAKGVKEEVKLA
Chain of Histone deacetylase 3 (O15379 whole entry): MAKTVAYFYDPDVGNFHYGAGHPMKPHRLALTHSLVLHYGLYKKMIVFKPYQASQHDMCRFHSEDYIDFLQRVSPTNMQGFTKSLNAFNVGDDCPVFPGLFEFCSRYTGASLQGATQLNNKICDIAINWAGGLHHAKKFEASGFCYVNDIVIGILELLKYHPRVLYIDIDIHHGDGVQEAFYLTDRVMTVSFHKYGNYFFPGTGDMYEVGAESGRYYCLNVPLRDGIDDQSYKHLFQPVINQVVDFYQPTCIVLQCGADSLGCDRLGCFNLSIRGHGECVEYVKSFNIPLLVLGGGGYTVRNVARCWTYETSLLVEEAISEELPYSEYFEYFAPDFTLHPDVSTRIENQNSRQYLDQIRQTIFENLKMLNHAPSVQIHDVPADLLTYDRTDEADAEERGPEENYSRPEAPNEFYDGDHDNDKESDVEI
Chain of Histone deacetylase 2 (Q92769 whole entry): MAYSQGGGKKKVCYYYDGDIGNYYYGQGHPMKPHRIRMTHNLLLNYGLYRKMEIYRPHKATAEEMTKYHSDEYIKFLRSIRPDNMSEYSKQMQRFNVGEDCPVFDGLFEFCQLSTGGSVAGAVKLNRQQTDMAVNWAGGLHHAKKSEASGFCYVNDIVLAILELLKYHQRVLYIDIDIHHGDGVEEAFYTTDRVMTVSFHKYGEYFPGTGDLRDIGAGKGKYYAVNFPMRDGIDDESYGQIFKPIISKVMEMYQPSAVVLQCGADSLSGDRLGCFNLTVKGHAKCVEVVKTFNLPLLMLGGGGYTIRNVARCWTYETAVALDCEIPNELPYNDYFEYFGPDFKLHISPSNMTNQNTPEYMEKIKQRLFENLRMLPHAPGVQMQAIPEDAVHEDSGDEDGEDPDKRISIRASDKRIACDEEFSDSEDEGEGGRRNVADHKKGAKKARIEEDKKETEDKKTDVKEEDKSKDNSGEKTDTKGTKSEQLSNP
Chain of Albumin (P02769 whole entry): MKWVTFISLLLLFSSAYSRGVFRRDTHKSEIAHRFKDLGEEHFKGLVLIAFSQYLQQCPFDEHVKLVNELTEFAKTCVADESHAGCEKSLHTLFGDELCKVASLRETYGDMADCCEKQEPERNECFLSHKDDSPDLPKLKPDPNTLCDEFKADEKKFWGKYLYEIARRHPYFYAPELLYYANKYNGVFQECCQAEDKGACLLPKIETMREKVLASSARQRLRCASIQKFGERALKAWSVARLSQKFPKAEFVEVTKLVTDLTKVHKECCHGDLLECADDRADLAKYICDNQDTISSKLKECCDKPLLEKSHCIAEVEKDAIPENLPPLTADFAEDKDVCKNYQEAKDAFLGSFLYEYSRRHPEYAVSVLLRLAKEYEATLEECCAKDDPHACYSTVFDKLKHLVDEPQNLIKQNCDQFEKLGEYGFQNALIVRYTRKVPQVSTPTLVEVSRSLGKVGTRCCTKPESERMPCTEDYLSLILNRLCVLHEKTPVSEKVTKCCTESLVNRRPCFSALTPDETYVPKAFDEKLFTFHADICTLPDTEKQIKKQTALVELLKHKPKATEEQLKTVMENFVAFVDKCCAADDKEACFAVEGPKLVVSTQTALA

Retention_time [1]: 10.5 min
Structure (SMILES): C=C1C(=O)C(C)=C(C)C(=O)C1(C)SC[C@H](NC(=O)CC[C@H](N)C(=O)O)C(=O)NCC(=O)O (stereo partly drawn)

Retention_time [1]: 10.7 min | remaining at 2 h [2]: 55%
Structure (SMILES): O=C(CCCCCCC(=O)Nc1ccccc1)NO [VORINOSTAT]

Retention_time [5]: 14.7 min | Stability [6]: > 97% | IC50 [7]: 0.371 µM | IC50 [8]: 0.255 µM | IC50 [9]: 0.149 µM | IC50 [10]: 0.023 µM | IC50 [11]: 3.84 µM | remaining at 2 h [12]: > 95% | remaining at 2 h [13]: > 95% | Retention time [14]: 88.5 min | inhibition [15]: Active | inhibition [16]: tde | Ki [17]: 7 µM | TDI [18]: inactive | remaining at 1 h [19]: 72% | remaining at 2 h [2]: 52% | inhibition [23]: Active | inhibition [24]: Active | K1/2 [25]: 8 µM
Structure (SMILES): CC1=C(C)C(=O)C(CONC(=O)CCCCCCC(=O)Nc2ccccc2)=C(C)C1=O
Activity [3]: Non-toxic | Activity [4]: Non-toxic | EC50 [20]: 3.38 µM | EC50 [21]: 6.05 µM | EC50 [22]: 9.37 µM

inhibition [26]: inactive | inhibition [27]: inactive | Activity [28]: Not Active | IC50 [7]: > 10 µM | IC50 [8]: > 10 µM | IC50 [9]: > 10 µM | IC50 [10]: > 10 µM | IC50 [11]: > 10 µM
Structure (SMILES): O=C(CCCCCCC(=O)Nc1ccccc1)NOCc1ccccc1
inhibition [29]: inactive | inhibition [30]: inactive | Activity [31]: Non-toxic
